Data published in paper PMC8572679 (Journal of Pharmaceutical Analysis, 2020).

Columns and labels:
[1] = cited from earlier work
[2] = molecular target: CYP51 enzyme lysate (Saccharomyces cerevisiae, UniProt P10614); assay: Enzymatic reaction in recombinant CYP51 enzyme lysate; assay type: biochemical, Saccharomyces cerevisiae S288C; conditions: NADPH 0.5 mM, 0-4 h
[3] = test system: CYP51; assay: Activity of CYP51 in four standard bacterial strains; assay type: cell-based, E. faecalis, S. epidermidis, E. cloacae, and E. faecium
Summary of the method: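 The four strains were resuscitated, plate-counted and diluted to equal density. 100 μL culture went into 0.9 mL sterile anaerobic medium, N₂-flushed, sealed and held at 37 °C. Groups were methanol control, 10 μL of 50 mg/mL BBR, or BBR plus 3.5 μg/mL voriconazole. After 48 and 72 h, cells were sonicated and CYP51 activity was measured by sterol 14α-demethylase ELISA kit.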

[4] = Pharmacokinetics of BBR, M1 and M2 in vivo after single oral administration; conditions: ICR mice; for AUC(0-t) / AUC(0-inf) / Cmax / MRT last / MRT inf / half-life: ICR, mouse, plasma, po, 200 mg/kg, two-compartment model, mean ± SD; for AUC(0-t): AUC(0–24 h); for AUC(0-t) / AUC(0-inf) / Cmax / MRT last / MRT inf: BBR in plasma; for MRT last: MRT(0–24 h); for MRT inf: MRT(0−∞); for half-life: t1/2, BBR in plasma; for level in plasma (below the lower limit of quantitation): any of the time points
Summary of the method: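 Male ICR mice, fasted 12 h, got a single oral dose of BBR 200 mg/kg + voriconazole 30 mg/kg, with food allowed after 3 h. Retrobulbar blood was drawn into heparinised tubes at 0.17–24 h (11 times) and stored at −20 °C. 100 μL plasma was precipitated with 300 μL methanol containing internal standard. BBR, M1 and M2 were measured by LC-MS/MS, with a curve of 1–1000 ng/mL and a lower limit of quantitation of 1 ng/mL.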

[5] = test system: gut microbiota; assay: 16S rRNA analysis of the feces of ICR mice after oral administration; assay type: in vivo
[6] = test system: mice gut microbiota; assay: Metabolism of BBR by the mice gut microbiota in vitro; assay type: in vitro ADME; conditions: BBR 50 mg/mL + voriconazole 3.5 μg/mL vs BBR group
Summary of the method: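 Mouse colon contents were homogenised anaerobically, 1 g in 20 mL autoclaved anaerobic medium, and preincubated 60 min at 37 °C under N₂. 1 mL culture received 10 μL methanol solution (BBR 50 mg/mL + voriconazole 3.5 μg/mL, BBR alone, or methanol control), was sealed and incubated at 37 °C for 12–72 h. It was quenched with methanol, centrifuged, diluted 50-fold and precipitated with methanol plus internal standard. BBR, M1 and M2 were measured by LC-MS/MS (ESI+), curve 1–1000 ng/mL.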

[7] = test system: mouse intestinal microsomes; assay: Metabolism of BBR in mouse intestinal microsomes in vitro; assay type: in vitro ADME; conditions: BBR 50 mg/mL + voriconazole 3.5 μg/mL
[8] = test system: E. faecalis, S. epidermidis, E. cloacae, and E. faecium; assay: Metabolism of BBR in the four standard bacterial strains; assay type: in vitro ADME; conditions: BBR 50 mg/mL + voriconazole 3.5 μg/mL, 72 h
Summary of the method: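 Plate-counted strains, equalised in density, were put in anaerobic medium (100 μL culture + 0.9 mL), N₂-flushed, sealed and preincubated 1 h at 37 °C. Each got 10 μL BBR (50 mg/mL solution) ± voriconazole (3.5 μg/mL solution) or methanol control and was incubated 48 and 72 h. It was quenched with 1 mL methanol containing internal standard and centrifuged. BBR, M1 and M2 were measured by LC-MS/MS (curve 1–1000 ng/mL) and % BBR metabolism calculated.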

[9] = oral BBR 200 mg/kg + voriconazole 30 mg/kg
[10] = feces 24 h after oral BBR, vs control group, P < 0.05

Sequence of CYP51 enzyme lysate (P10614 2-530): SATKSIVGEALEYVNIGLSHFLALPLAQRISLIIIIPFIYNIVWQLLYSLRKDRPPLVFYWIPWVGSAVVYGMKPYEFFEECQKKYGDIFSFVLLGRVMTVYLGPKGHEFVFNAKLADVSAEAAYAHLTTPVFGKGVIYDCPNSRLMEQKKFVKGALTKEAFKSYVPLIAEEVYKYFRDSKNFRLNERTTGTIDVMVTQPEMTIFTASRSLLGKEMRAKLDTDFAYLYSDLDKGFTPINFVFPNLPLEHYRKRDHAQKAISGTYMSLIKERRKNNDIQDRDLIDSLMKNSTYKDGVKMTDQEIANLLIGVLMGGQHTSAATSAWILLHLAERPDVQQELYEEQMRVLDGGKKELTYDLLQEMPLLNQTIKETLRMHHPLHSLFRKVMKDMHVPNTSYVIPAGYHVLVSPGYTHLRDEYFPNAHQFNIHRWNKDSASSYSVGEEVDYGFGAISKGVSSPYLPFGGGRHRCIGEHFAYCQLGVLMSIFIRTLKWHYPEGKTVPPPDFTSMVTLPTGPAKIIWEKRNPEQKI

## COc1ccc2cc3[n+](cc2c1OC)CCc1cc2c(cc1-3)OCO2 [BBR, Berberine]
[1]
  share of BBR that could enter the blood (absorption rate): less than 10%
[2]; BBR 10 μg/mL, CYP51 enzyme lysate compared with the control
  production ratios of M1 and M2: significantly increased
[3]; four strains incubated with 50 mg/mL BBR for 72 h
  activity of CYP51 compared with that in the strains alone: not significantly different
[4]; [9]
  AUC(0-t): 299 ± 56.4 ng·h/mL
  AUC(0-inf): 388 ± 103 ng·h/mL
  Cmax: 64.5 ± 20.1 ng/mL
  MRT last: 6.5 ± 1.4 h
  MRT inf: 10.4 ± 2.32 h
  half-life: 9.91 ± 5.26 h
[4]; oral BBR 200 mg/kg
  AUC(0-t): 272 ± 68.4 ng·h/mL
  AUC(0-inf): 334 ± 79.3 ng·h/mL
  Cmax: 44.3 ± 10.4 ng/mL
  MRT last: 7.39 ± 1.71 h
  MRT inf: 12.7 ± 5.85 h
  half-life: 8.44 ± 5.55 h
[5]; after oral BBR, vs control group, P < 0.05 (Fig. S2)
  abundance of Porphyromonadaceae (family level): significant increase
[5]; [10]
  abundance of the genus Parabacteroides: significant increase
  abundances of five genera (Tyzzerella 3, Rikenellaceae RC9 gut group, Roseburia, Tyzzerella, Ruminococcus 1): significant decrease

## CC(C)=CCC[C@@H](C)[C@H]1CC[C@@]2(C)C3=C(CC[C@]12C)[C@@]1(C)CC[C@H](O)C(C)(C)[C@@H]1CC3 [Lanosterol]
[2]; lanosterol 10 μg/mL, CYP51 enzyme lysate
  production ratio of demethylated metabolite FF-MAS: increased significantly

## COc1c(O)ccc2cc3[n+](cc12)CCc1cc2c(cc1-3)OCO2 [M1, Thalifendine]
[4]; [9]
  level in plasma (below the lower limit of quantitation): < 1 ng/mL

## COc1ccc2cc3[n+](cc2c1O)CCc1cc2c(cc1-3)OCO2 [M2, Berberrubine]
[4]; [9]
  level in plasma (below the lower limit of quantitation): < 1 ng/mL

## C[C@@H](c1ncncc1F)[C@](O)(Cn1cncn1)c1ccc(F)cc1F [voriconazole]
[6]
  percentage of residual BBR after the addition of voriconazole: significantly increased
  production of M1 after the addition of voriconazole: significantly decreased
  production of M2 after the addition of voriconazole: significantly decreased
[7]; 30 min
  decrease of production of M1 after adding voriconazole: 21%
  decrease of production of M2 after adding voriconazole: 28%
[7]; 60 min
  decrease of production of M1 after adding voriconazole: 25%
  decrease of production of M2 after adding voriconazole: 26%
[7]; 120 min
  decrease of production of M1 after adding voriconazole: 20%
  decrease of production of M2 after adding voriconazole: 30%
[3]; four strains, BBR 50 mg/mL + voriconazole 3.5 μg/mL, 72 h
  CYP51 activity after the addition of voriconazole: reduced
[8]
  level of M2 produced by each strain after the addition of voriconazole: below the lower limit of quantitation
[8]; vs BBR group
  level of M1 produced by each strain after the addition of voriconazole: significantly reduced
[5]; oral BBR 200 mg/kg + voriconazole 30 mg/kg vs BBR 200 mg/kg (Fig. S3)
  abundances of Parabacteroides, Tyzzerella 3, Rikenellaceae RC9 gut group, Roseburia, Tyzzerella, Ruminococcus 1 and Porphyromonadaceae after the addition of voriconazole: did not change significantly
